Active and inactive are the calls of the source. No cut-off for these calls is given here.
Assays:
HeLa = assay: Growth inhibition in human HeLa cells after 72 hrs by trypan blue dye-based assay; assay type: functional
Summary of the method: (§1)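 Three human tumour lines were used: HeLa (cervix adenocarcinoma), A-431 (epidermoid/squamous carcinoma) and MSTO-211H (biphasic mesothelioma). GI50 is the µM concentration giving 50% cell death relative to the untreated control culture. Ellipticine was run as reference.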

A-431 = assay: Growth inhibition in human A431 cells after 72 hrs by trypan blue dye-based assay; assay type: functional; settings: A-431, 72 h; summary of the method: as §1
MSTO-211H = assay: Growth inhibition in human MSTO-211H cells after 72 hrs by trypan blue dye-based assay; assay type: functional; summary of the method: as §1
Salmon testes DNA [1] = assay: Binding affinity to salmon DNA at compound to DNA ratio of 0.04 by linear flow dichroism analysis; assay type: nucleic-acid assay; settings: Salmonidae
[2] = biological target: DNA topoisomerase 2-alpha (Homo sapiens) (UniProt P11388); assay: Inhibition of recombinant human topoisomerase 2alpha assessed as decrease in relaxation of supercoiled pBR322 DNA after 60 mins by ethidium bromide staining based agarose gel electrophoresis method
Summary of the method: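 Topo II was incubated with supercoiled pBR322 DNA, with or without compound at a series of µM concentrations. Read-out is topoisomer formation from supercoiled DNA on a gel. Reference is 10 µM m-AMSA.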

[3] = biological target: T1, DNA topoisomerase 1 (Homo sapiens) (UniProt P11387); assay: Inhibition of recombinant human topoisomerase 1 assessed as decrease in relaxation of supercoiled pBR322 DNA after 60 mins by ethidium bromide staining based agarose gel electrophoresis method
T1 sequence (whole entry): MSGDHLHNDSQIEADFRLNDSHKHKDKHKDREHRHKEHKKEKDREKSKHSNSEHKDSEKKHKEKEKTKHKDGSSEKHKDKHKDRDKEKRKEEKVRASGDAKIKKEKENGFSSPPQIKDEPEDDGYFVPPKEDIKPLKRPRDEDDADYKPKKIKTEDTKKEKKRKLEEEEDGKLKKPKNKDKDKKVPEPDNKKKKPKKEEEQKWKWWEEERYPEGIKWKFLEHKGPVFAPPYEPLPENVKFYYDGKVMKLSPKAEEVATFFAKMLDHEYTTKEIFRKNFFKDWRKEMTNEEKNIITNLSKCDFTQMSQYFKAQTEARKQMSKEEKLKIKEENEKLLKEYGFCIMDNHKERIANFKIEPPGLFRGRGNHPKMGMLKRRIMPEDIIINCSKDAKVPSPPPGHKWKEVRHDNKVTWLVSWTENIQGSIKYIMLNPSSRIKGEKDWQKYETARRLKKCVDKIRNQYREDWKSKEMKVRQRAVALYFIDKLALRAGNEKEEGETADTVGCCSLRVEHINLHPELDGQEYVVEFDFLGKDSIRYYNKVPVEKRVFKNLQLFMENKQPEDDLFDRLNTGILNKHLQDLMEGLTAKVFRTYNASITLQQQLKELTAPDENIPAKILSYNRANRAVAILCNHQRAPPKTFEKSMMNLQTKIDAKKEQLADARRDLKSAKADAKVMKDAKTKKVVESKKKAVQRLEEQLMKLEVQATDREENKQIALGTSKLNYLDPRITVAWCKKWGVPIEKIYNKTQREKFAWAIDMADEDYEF
Summary of the method: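 Human recombinant Topo I was incubated with supercoiled pBR322 DNA, with or without compound at a series of µM concentrations. Read-out is the number of relaxed topoisomers formed.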

[4] = biological target: DNA topoisomerase 2-alpha (Homo sapiens) (UniProt P11388); assay: Poison activity at recombinant human topoisomerase-2 assessed as stabilization of covalent topo-2-DNA cleavage complex by measuring linear DNA formation at 10 uM using supercoiled pBR322 DNA as substrate after 60 mins by agarose gel electrophoresis method
Summary of the method: (§2)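 Cleavable-complex assay: supercoiled pBR322 DNA was incubated with Topo II, with or without compound at a series of µM concentrations. Enzyme-mediated linear DNA marks cleavage-complex stabilisation. Reference poison is 10 µM m-AMSA.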

[5] = biological target: T1, DNA topoisomerase 1 (Homo sapiens); assay: Poison activity at recombinant human topoisomerase-1 assessed as stabilization of covalent topo-1-DNA cleavage complex by measuring nicked DNA formation at 0.5 to 50 uM using supercoiled pBR322 DNA as substrate after 60 mins by agarose gel electrophoresis method
Summary of the method: (§3)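 Cleavable-complex assay: supercoiled pBR322 DNA was incubated with Topo I, with or without compound at a series of µM concentrations. Nicked DNA formation marks covalent complex stabilisation. Reference is 0.5 µM camptothecin.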

Salmon testes DNA [6] = assay: Binding affinity to salmon DNA at compound to DNA ratio of 0.02 to 0.04 by linear flow dichroism analysis; assay type: nucleic-acid assay; settings: Salmonidae
Salmon testes DNA [7] = assay: Binding affinity to salmon DNA at compound to DNA ratio of 0.08 by linear flow dichroism analysis; assay type: nucleic-acid assay; settings: Salmonidae
[8] = biological target: DNA topoisomerase 2-alpha (Homo sapiens) (UniProt P11388); assay: Poison activity at recombinant human topoisomerase-2 assessed as stabilization of covalent topo-2-DNA cleavage complex by measuring linear DNA formation up to 50 uM using supercoiled pBR322 DNA as substrate after 60 mins by agarose gel electrophoresis method; summary of the method: as §2
[9] = biological target: T1, DNA topoisomerase 1 (Homo sapiens); assay: Poison activity at recombinant human topoisomerase-1 assessed as stabilization of covalent topo-1-DNA cleavage complex by measuring nicked DNA formation using supercoiled pBR322 DNA as substrate after 60 mins by agarose gel electrophoresis method; summary of the method: as §3

Chain of DNA topoisomerase 2-alpha (Homo sapiens) (P11388 whole entry): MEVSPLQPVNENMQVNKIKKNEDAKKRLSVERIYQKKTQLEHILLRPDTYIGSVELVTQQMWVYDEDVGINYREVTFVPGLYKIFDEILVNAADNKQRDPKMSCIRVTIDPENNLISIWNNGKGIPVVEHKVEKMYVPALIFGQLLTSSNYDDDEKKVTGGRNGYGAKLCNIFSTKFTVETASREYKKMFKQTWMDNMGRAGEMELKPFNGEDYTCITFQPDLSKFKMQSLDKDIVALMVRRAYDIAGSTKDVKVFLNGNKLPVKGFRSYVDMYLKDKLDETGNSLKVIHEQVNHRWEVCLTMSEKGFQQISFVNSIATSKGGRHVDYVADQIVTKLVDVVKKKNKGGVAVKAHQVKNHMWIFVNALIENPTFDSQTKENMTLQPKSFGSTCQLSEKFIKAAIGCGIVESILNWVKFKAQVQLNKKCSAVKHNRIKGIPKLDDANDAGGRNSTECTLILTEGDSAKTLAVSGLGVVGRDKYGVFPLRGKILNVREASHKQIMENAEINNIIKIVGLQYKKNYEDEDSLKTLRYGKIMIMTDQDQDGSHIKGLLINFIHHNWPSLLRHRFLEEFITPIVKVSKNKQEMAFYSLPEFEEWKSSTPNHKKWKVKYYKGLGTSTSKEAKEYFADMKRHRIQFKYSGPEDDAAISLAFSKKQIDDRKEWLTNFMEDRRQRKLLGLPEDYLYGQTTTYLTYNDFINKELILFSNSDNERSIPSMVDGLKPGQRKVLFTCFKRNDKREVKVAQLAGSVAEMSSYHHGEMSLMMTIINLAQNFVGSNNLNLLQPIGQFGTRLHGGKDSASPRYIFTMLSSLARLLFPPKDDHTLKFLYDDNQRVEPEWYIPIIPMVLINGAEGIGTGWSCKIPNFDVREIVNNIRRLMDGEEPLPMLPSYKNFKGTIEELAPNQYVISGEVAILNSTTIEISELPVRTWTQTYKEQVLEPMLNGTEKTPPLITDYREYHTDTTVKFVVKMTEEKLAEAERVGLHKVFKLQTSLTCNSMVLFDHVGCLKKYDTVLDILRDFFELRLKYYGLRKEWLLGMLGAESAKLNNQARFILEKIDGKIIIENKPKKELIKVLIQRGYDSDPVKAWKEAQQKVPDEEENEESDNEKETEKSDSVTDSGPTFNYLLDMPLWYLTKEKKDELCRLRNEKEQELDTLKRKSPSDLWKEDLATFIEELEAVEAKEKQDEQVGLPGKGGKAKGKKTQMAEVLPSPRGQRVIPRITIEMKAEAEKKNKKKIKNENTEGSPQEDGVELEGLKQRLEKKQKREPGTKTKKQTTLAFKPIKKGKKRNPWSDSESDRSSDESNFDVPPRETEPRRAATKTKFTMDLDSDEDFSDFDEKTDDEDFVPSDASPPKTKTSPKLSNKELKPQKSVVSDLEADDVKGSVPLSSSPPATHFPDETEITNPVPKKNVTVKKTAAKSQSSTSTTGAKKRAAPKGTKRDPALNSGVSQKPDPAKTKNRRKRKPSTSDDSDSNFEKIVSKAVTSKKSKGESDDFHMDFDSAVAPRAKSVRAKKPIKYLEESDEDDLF

CCN(CC)CCn1c2ccccc2c2sc3ncccc3c(=O)c21
GI50 (HeLa): 2.57 µM
GI50 (A-431): 0.47 µM
GI50 (MSTO-211H): 1.33 µM
Activity (Salmon testes DNA [1]): Active
inhibition [2]: Dose-dependent effect
inhibition [3]: Dose-dependent effect
Activity [4]: Active
Activity [5]: inactive

CCN(CC)CCn1c2cc(OC)c(OC)cc2c2sc3ncccc3c(=O)c21
GI50 (HeLa): 6.93 µM
GI50 (A-431): 2.67 µM
GI50 (MSTO-211H): 0.62 µM
Activity (Salmon testes DNA [1]): Active
inhibition [2]: Dose-dependent effect
inhibition [3]: Dose-dependent effect
Activity [4]: Active
Activity [5]: Active

COc1ccc2c(c1)c1sc3ncccc3c(=O)c1n2CCN(C)C
GI50 (HeLa): 2.71 µM
GI50 (A-431): 1.42 µM
GI50 (MSTO-211H): 0.75 µM
Activity (Salmon testes DNA [1]): Active
inhibition [2]: Dose-dependent effect
inhibition [3]: Dose-dependent effect
Activity [4]: Active
Activity [5]: inactive

CCN(CC)CCn1c2cc(OC)c(OC)cc2c2sc3cc(Cl)ccc3c(=O)c21
GI50 (HeLa): 4.55 µM
GI50 (A-431): 2.22 µM
GI50 (MSTO-211H): 2.37 µM
Activity (Salmon testes DNA [1]): Active
inhibition [2]: Dose-dependent effect
inhibition [3]: Dose-dependent effect
Activity [4]: Active
Activity [5]: inactive

CCN(CC)CCn1c2cc(OC)c(OC)cc2c2sc3ccccc3c(=O)c21
GI50 (HeLa): 1.77 µM
GI50 (A-431): 1.11 µM
GI50 (MSTO-211H): 0.7 µM
Activity (Salmon testes DNA [1]): Active
inhibition [2]: Dose-dependent effect
inhibition [3]: Dose-dependent effect
Activity [4]: Active
Activity [5]: Active

Cc1c2ccncc2c(C)c2c1[nH]c1ccccc12 [ELLIPTECINE]
GI50 (HeLa): 0.47 µM
GI50 (A-431): 0.65 µM
GI50 (MSTO-211H): 0.77 µM
Activity (Salmon testes DNA [6]): Active

CN(C)CCn1c2ccc(Cl)cc2c2sc3ncccc3c(=O)c21
GI50 (HeLa): 3.02 µM
GI50 (A-431): 2 µM
GI50 (MSTO-211H): 2.36 µM
Activity (Salmon testes DNA [1]): Active
inhibition [2]: Dose-dependent effect
inhibition [3]: Dose-dependent effect
Activity [4]: Active
Activity [5]: inactive

CN(C)CCn1c2ccc(Cl)cc2c2sc3cc(Cl)ccc3c(=O)c21
GI50 (HeLa): 2.66 µM
GI50 (A-431): 1.76 µM
GI50 (MSTO-211H): 1.64 µM
Activity (Salmon testes DNA [7]): Active
inhibition [2]: Dose-dependent effect
inhibition [3]: Dose-dependent effect
Activity [4]: Active
Activity [5]: inactive

CCN(CC)CCn1c2ccc(OC)cc2c2sc3ccccc3c(=O)c21
GI50 (HeLa): 2.79 µM
GI50 (A-431): 2.08 µM
GI50 (MSTO-211H): 1.61 µM
Activity (Salmon testes DNA [7]): Active
inhibition [2]: Dose-dependent effect
inhibition [3]: Dose-dependent effect
Activity [4]: Active
Activity [5]: inactive

COc1ccc2c(=O)c3c(sc2c1)c1cc(OC)c(OC)cc1n3CCN(C)C
GI50 (HeLa): 0.74 µM
GI50 (A-431): 0.48 µM
GI50 (MSTO-211H): 0.44 µM
Activity (Salmon testes DNA [1]): Active
inhibition [2]: Dose-dependent effect
inhibition [3]: Dose-dependent effect
Activity [4]: Active
Activity [5]: inactive

COc1cc(NS(C)(=O)=O)ccc1Nc1c2ccccc2nc2ccccc12
Activity [4]: Active

CN(C)CCn1c2ccccc2c2sc3ncccc3c(=O)c21
GI50 (HeLa): 1.55 µM
GI50 (A-431): 0.54 µM
GI50 (MSTO-211H): 1.08 µM
Activity (Salmon testes DNA [1]): Active
inhibition [2]: Dose-dependent effect
inhibition [3]: Dose-dependent effect
Activity [4]: Active
Activity [5]: inactive

CCN(CC)CCn1c2cc(OC)c(OC)cc2c2sc3cc(OC)ccc3c(=O)c21
GI50 (HeLa): 1.75 µM
GI50 (A-431): 0.67 µM
GI50 (MSTO-211H): 0.36 µM
Activity (Salmon testes DNA [1]): Active
inhibition [2]: Dose-dependent effect
inhibition [3]: Dose-dependent effect
Activity [4]: Active
Activity [5]: inactive

COc1ccc2c(c1)c1sc3cc(Cl)ccc3c(=O)c1n2CCN(C)C
GI50 (HeLa): 2.79 µM
GI50 (A-431): 2.67 µM
GI50 (MSTO-211H): 2.96 µM
Activity (Salmon testes DNA [7]): Active
inhibition [2]: Dose-dependent effect
inhibition [3]: Dose-dependent effect
Activity [4]: Active
Activity [5]: inactive

COc1cc2c3sc4ncccc4c(=O)c3n(CCN(C)C)c2cc1OC
GI50 (HeLa): 1.7 µM
GI50 (A-431): 0.71 µM
GI50 (MSTO-211H): 0.35 µM
Activity (Salmon testes DNA [6]): Active
inhibition [2]: Dose-dependent effect
inhibition [3]: Dose-dependent effect
Activity [8]: inactive
Activity [9]: Dose-dependent effect
Activity [5]: Active

COc1cc2c3sc4cc(Cl)ccc4c(=O)c3n(CCN(C)C)c2cc1OC
GI50 (HeLa): 3.54 µM
GI50 (A-431): 3.19 µM
GI50 (MSTO-211H): 1.82 µM
Activity (Salmon testes DNA [1]): Active
inhibition [2]: Dose-dependent effect
inhibition [3]: Dose-dependent effect
Activity [4]: Active
Activity [5]: inactive

CCN(CC)CCn1c2ccc(OC)cc2c2sc3ncccc3c(=O)c21
GI50 (HeLa): 2.61 µM
GI50 (A-431): 1.9 µM
GI50 (MSTO-211H): 0.7 µM
Activity (Salmon testes DNA [1]): Active
inhibition [2]: Dose-dependent effect
inhibition [3]: Dose-dependent effect
Activity [4]: Active
Activity [5]: inactive

COc1ccc2c(c1)c1sc3ccccc3c(=O)c1n2CCN(C)C
GI50 (HeLa): 5.81 µM
GI50 (A-431): 2.24 µM
GI50 (MSTO-211H): 2.37 µM
Activity (Salmon testes DNA [7]): Active
inhibition [2]: Dose-dependent effect
inhibition [3]: Dose-dependent effect
Activity [4]: Active
Activity [5]: inactive

CCN(CC)CCn1c2ccc(OC)cc2c2sc3cc(Cl)ccc3c(=O)c21
GI50 (HeLa): 3.21 µM
GI50 (A-431): 5.44 µM
GI50 (MSTO-211H): 4.19 µM
Activity (Salmon testes DNA [7]): Active
inhibition [2]: Dose-dependent effect
inhibition [3]: Dose-dependent effect
Activity [4]: Active
Activity [5]: inactive

CCN(CC)CCn1c2ccc(Cl)cc2c2sc3ncccc3c(=O)c21
GI50 (HeLa): 4.2 µM
GI50 (A-431): 1.79 µM
GI50 (MSTO-211H): 1.42 µM
Activity (Salmon testes DNA [1]): Active
inhibition [2]: Dose-dependent effect
inhibition [3]: Dose-dependent effect
Activity [4]: Active
Activity [5]: inactive

CCN(CC)CCn1c2ccc(Cl)cc2c2sc3cc(Cl)ccc3c(=O)c21
GI50 (HeLa): 4.31 µM
GI50 (A-431): 3.29 µM
GI50 (MSTO-211H): 2.99 µM
Activity (Salmon testes DNA [7]): Active
inhibition [2]: Dose-dependent effect
inhibition [3]: Dose-dependent effect
Activity [4]: Active
Activity [5]: inactive
